Compound activity deposited in PubChem by The Scripps Research Institute Molecular Screening Center.
An excerpt weighted towards active compounds, which were near 3.3% of everything screened.
PRMT1 FP inh = PRMT1 (human) inhibition, primary screen; Q99873; recombinant PRMT1, activity-based probe fluorescence polarization; inhibition, % at 2.79 µM; actives 1.3% (n = 370,000);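 active = inhibition above about 21% made by adding two undisclosed values, limit read from the data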
rCAG binder = molecules binding r(CAG) RNA repeats | r(CAG) RNA repeat, TO-PRO-1 dye displacement fluorescence | inhibition, % at 3 µM | actives 1.3% (n = 370,000);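 active = inhibition above the plate cutoff, the mean of all test compounds on that plate plus 3 SD, cut at about 35% in these data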;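 also: 0% = DMSO alone and 100% = 100 µM mitoxantrone as full dye displacement; higher means more dye released from RNA so lower well fluorescence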
SIAE primary = blocks human sialic acid acetylesterase. Q9HAT2. SIAE FP-Rh probe binding, fluorescence polarization. actives 0.69% (n = 370,000). inhibition, % at 9.66 µM;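 active = inhibition above a cutoff: mean of compounds within the control limits plus 3 SD of those, cut at about 17% in these data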;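 also: 0% = plate median of compound wells and 100% = probe without SIAE protein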
HTRA1 inh = blocks human HTRA1 serine peptidase; Q92743; inhibition, % at 5.96 µM; recombinant HTRA1, FP-rhodamine activity-based probe, fluorescence polarization; actives 0.5% (n = 340,000); in the data active = inhibition above about 36%;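 also: 0% = enzyme with DMSO and 100% = wells lacking enzyme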
Target sequence (Q92743 whole entry, looked up): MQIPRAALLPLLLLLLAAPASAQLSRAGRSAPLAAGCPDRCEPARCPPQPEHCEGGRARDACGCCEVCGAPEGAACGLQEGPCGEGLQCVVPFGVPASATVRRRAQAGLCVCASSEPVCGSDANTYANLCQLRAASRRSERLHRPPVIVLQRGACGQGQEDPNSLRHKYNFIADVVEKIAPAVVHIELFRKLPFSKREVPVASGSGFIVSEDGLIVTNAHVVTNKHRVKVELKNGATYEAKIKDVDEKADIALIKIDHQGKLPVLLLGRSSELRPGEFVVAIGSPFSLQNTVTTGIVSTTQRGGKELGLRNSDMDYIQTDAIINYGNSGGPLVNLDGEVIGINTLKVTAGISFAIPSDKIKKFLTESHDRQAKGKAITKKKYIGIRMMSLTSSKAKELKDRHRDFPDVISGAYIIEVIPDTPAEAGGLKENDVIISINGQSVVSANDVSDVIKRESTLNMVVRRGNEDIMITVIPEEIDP
mABHD4 FP = inhibitors of mouse ABHD4 | AID 720543 | actives 0.54% (n = 370,000) | inhibition, % at 8.92 µM | purified mABHD4, FP-Rh probe fluorescence polarization | Q8VD66;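 active = inhibition exceeding the mean over every tested compound plus 3 SD, cut at about 30% in these data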;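 also: 0% = plate median of compound wells and 100% = S159A mutant with DMSO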
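system = mouse ABHD4 enzyme, wild type | medium = HEPES pH 7.0, NaCl, Pluronic buffer | also added = FP-Rh probe | incubation = Enzyme–compound pre-incubation 45 min, then probe 60 min, both 25 °C | technique = fluorescence polarization, excitation 525 nm, emission 598 nm, BODIPY TMR filters | controls = S159A mutant high control, sample median low control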
HTRA1 inh conf = HTRA1 (human) inhibition, confirmation; shares compounds with HTRA1 inh; recombinant HTRA1, FP-rhodamine activity-based probe, fluorescence polarization; inhibition, % at 5.96 µM; actives 66% (n = 1,600); AID 540248;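 active = mean inhibition over three repeats above a set limit taken from the earlier primary screen, cut at about 37% in these data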;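 also: 0% = HTRA1 with DMSO and 100% = wells lacking HTRA1; inhibitors block probe binding so polarization drops and inhibition rises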
rCAG bind conf = r(CAG) RNA repeat binding, confirmation; shares compounds with rCAG binder; TO-PRO-1 dye displacement fluorescence; inhibition, % at 3 µM; actives 70% (n = 4,300); AID 652065;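 active = inhibition above a per-plate cutoff, the mean inhibition of sample wells plus 3 SD, cut at about 35% in these data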;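 also: loss of TO-PRO-1 fluorescence as compound displaces dye from 1x1 AA loop RNA; 0% = DMSO only wells and 100% = 100 µM mitoxantrone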
DNA CAG counter = counter-screen for rCAG RNA binders: DNA CAG dye complex inhibitors; shares compounds with rCAG binder; d(CAG) DNA oligo TO-PRO-1 dye displacement, fluorescence; inhibition, % at 3 µM; actives 94% (n = 4,300); AID 652068;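 active = inhibition above its plate's cutoff, the mean test-well inhibition plus 3 SD, cut at about 4.8% in these data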;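 also: 0% = DNA dye mix with DMSO and 100% = 100 µM mitoxantrone; hits displace the dye from DNA and so lower well fluorescence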
PRMT1 confirm = confirmation of human PRMT1 inhibitors; AID 687036; recombinant His-PRMT1, activity-based probe fluorescence polarization; actives 42% (n = 3,300); shares compounds with PRMT1 FP inh; inhibition, % at 2.79 µM;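 active = mean inhibition across replicates above the hit cutoff derived for the earlier primary screen, cut at about 22% in these data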
mABHD4 conf = ABHD4 (mouse) inhibition, FP confirmation | shares compounds with mABHD4 FP | purified mABHD4, FP-Rh probe fluorescence polarization | inhibition, % at 8.92 µM | actives 55% (n = 1,800) | AID 720658;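 active = mean inhibition across replicates above the hit cutoff set in the primary screen, cut at about 30% in these data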;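 also: 0% = wild-type ABHD4 with DMSO and 100% = catalytically dead S159A mutant with DMSO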
SIAE confirm = human SIAE inhibition, confirmation; inhibition, % at 9.66 µM; SIAE FP-Rh activity-based probe, fluorescence polarization; AID 1117263; actives 13% (n = 2,300); shares compounds with SIAE primary;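 active = mean inhibition of the replicates above the hit cutoff set in the primary screen, cut at about 17% in these data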;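 also: 0% = SIAE with DMSO and probe and 100% = probe without SIAE; inhibitors lower polarization as more probe stays unbound to SIAE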
An asterisk follows results filed as active; i = inactive; nt = not tested or not shown; ! = repeats disagree.

SMILES	PRMT1 FP inh	rCAG binder	SIAE primary	HTRA1 inh	mABHD4 FP	HTRA1 inh conf	mABHD4 conf	others
COc1ccc(Br)cc1CNCCc1ccc2c(c1)OCO2	0	1	-4	8	7	nt	nt
O=C(NCCN1CCC2(CC1)C(=O)NCN2c1ccccc1)c1ccccc1C(F)(F)F	1	1	4	nt	-2	nt	nt
CN(C)[C@@H]1C(=O)C(C(N)=O)=C(O)[C@@]2(O)C(=O)C3=C(O)c4c(O)cccc4[C@@](C)(O)[C@H]3[C@H](O)[C@@H]12	61*	70*	10	51*	63*	23	nt	rCAG bind conf=67*;DNA CAG counter=34*
Oc1ccc(/C=N/NP(=S)(c2ccccc2)c2ccccc2)c(O)c1O	12	37*	-1	75*	28	85*	nt	rCAG bind conf=56*;DNA CAG counter=28*
Cn1ccnc1P(=S)(c1nccn1C)c1nccn1C	0	-4	0	71*	3	106*	nt
Cc1cc(C)cc(N2C(=O)NC(=O)/C(=C\c3cccn3-c3ccccc3)C2=O)c1	5	10	-4	2	-4	nt	nt
COc1cccc(-n2c(/C=C/c3ccc(O)c(O)c3)nc3ccccc3c2=O)c1	2	19	-3	58*	21	47*	nt
Cc1ccc(N2Cc3ccccc3-n3nncc3C2)cc1	-2	2	4	nt	9	nt	nt
COc1ccccc1CCNCc1cc2c(cc1[N+](=O)[O-])OCO2	-2	-2	7	42*	14	10	nt
CCOc1ccccc1-n1c(O)c(C=Nc2ccc(N(CC)CC)cc2)c(=O)[nH]c1=O	17	20	11	58*	67*	4	13
CCN(CC)c1ccc(N=Cc2c(O)n(Cc3ccccc3)c(=O)[nH]c2=O)cc1	2	0	8	8	13	nt	nt
COC(=O)C12OCC34C(CC5C(C)=C(O)C(=O)CC5(C)C3C(O)C1O)OC(=O)C(OC(=O)/C=C(\C)C(C)C)C24 (configuration not stated)	3	2	-10	5	-9	nt	nt
C=CCN1CCc2cccc3c2[C@H]1Cc1ccc(O)c(O)c1-3	40*	7	15	63*	44*	80*	24
CN(C)[C@@H]1C(=O)C(C(N)=O)=C(O)[C@@]2(O)C(=O)C3=C(O)c4c(O)ccc(Cl)c4[C@@](C)(O)[C@H]3C[C@@H]12	24*	22	9	40*	57*	15	8
O=C(Nc1ccccc1)N1Cc2cc(Br)ccc2-n2nncc2C1	1	1	-3	nt	0	nt	nt
c1cncc(-c2ccc3n2Cc2cnnn2-c2ccccc2-3)c1	2	-2	-2	nt	4	nt	nt
O=C(O)C1=CC2c3ccccc3C1c1ccccc12	3	0	0	-8	8	nt	nt
O=C(COC(=O)Cc1ccccc1)NC(=O)NC1CCCCC1	-3	-12	3	36*	2	38*	nt
CN1C(=O)/C(=C/c2cccn2-c2ccc3ccccc3c2)C(=O)NC1=S	44*	63*	11	60*	65*	12	3	rCAG bind conf=22;DNA CAG counter=16*
CCOC(=O)C1CCCN(c2ccc([N+](=O)[O-])c3nonc23)C1 (configuration not stated)	122*	i	21*	47*	67*	56*	56*	PRMT1 confirm=135*;SIAE confirm=47*
CC[n+]1c(-c2ccccc2)c2cc(N)ccc2c2ccc(N)cc21	37*	25	54*	109*	82*	118*	105*	PRMT1 confirm=11;SIAE confirm=67*
Oc1ccccc1/C=N/NP(=S)(c1ccccc1)c1ccccc1	11	6	-15	-31	-36	nt	nt
CCOc1ccc(-n2c(O)c(C=Nc3ccc(N(CC)CC)cc3)c(=O)[nH]c2=O)cc1	3	0	7	3	14	nt	nt
CCc1cc(OC)c(CCN)cc1OC	-2	1	-3	nt	3	nt	nt
CC(=O)c1ccc2c(c1)C1C(Cl)C(Sc3ccccc3[N+](=O)[O-])CC1C(C(=O)O)N2 (configuration not stated)	49*	87*	21*	88*	54*	71*	104*	rCAG bind conf=95*;DNA CAG counter=73*;PRMT1 confirm=23*;SIAE confirm=8
SMILES	PRMT1 FP inh	rCAG binder	SIAE primary	HTRA1 inh	mABHD4 FP	HTRA1 inh conf	mABHD4 conf	others
COCCn1c(-c2ccccc2)cc(C(=O)O)c1C	2	2	5	-2	-8	nt	nt
O=C(NC1CCCCC1)N1Cc2ccc(Br)cc2-n2nncc2C1	3	-1	-3	nt	-1	nt	nt
CC1=C[C@@H]2c3cccc4[nH]cc(c34)C[C@H]2N(C)C1	39*	-44	17*	40*	19	16	nt	PRMT1 confirm=36*;SIAE confirm=1
Oc1ccc(/C=N/NP(=S)(c2ccccc2)c2ccccc2)cc1O	1	16	-9	58*	24	62*	nt
CCN(CC)c1ccc(N=Cc2c(O)[nH]c(=O)[nH]c2=O)cc1	31*	17	10	53*	57*	20	1
Cc1ccc(OC(=O)N(C)C[C@H]2OCc3cnnn3CCCC(=O)N([C@H](C)CO)C[C@H]2C)cc1	-4	0	8	nt	-4	nt	nt
COP(=O)(NC(=O)C(Cl)(Cl)Cl)OC	2	-2	-3	7	3	nt	nt
O=C(O)c1cccc2c1NC(C(=O)O)C1CC(Sc3ccccc3[N+](=O)[O-])C(Cl)C21 (configuration not stated)	81*	100*	61*	93*	82*	60*	nt
C[n+]1c(-c2ccccc2)sc2ccccc21	35*	-3	-7	-4	4	nt	nt
N#Cc1ccc(NC(=S)N2Cc3ccc(Br)cc3-n3nncc3C2)cc1	-1	7	-1	nt	-6	nt	nt
O=c1c2ccccc2nc(-c2ccc(-c3ccccc3)cc2)n1-c1ccncc1	1	-2	-5	-28	-13	nt	nt
CCN(CC)c1ccc(N=Cc2c(O)n(-c3ccccc3)c(=O)[nH]c2=O)cc1	25*	10	9	40*	67*	18	9
NCCc1cc(O)c(O)cc1O	43*!	61*	91*	73*	45*	48*	92*	rCAG bind conf=28;DNA CAG counter=14*
CN1C2(C)c3ccccc3C1(c1ccccc1)c1ccccc12	-2	1	-5	nt	4	nt	nt
